Data published in ChEMBL document CHEMBL3792365, “Dioxol and dihydrodioxin analogs of 2- and 3-phenylacetonitriles as potent anti-cancer agents with nanomolar activity against a variety of human cancer cells” (2016).

How the values were obtained:
Format in all cases: functional
U-251 [1] = test: Growth inhibition of human U251 cells at 10 uM after 48 hrs by sulforhodamine B assay; conditions: U-251, 48 h, values are per cent of control
Malme-3M = test: Growth inhibition of human MALME-3M cells at 10 uM after 48 hrs by sulforhodamine B assay; conditions: values are per cent of control
MDA-MB-435 [2] = test: Growth inhibition of human MDA-MB-435 cells at 10 uM after 48 hrs by sulforhodamine B assay; conditions: MDA-MB-435, 48 h, values are per cent of control
[3] = Growth inhibition of human UACC257 cells at 10 uM after 48 hrs by sulforhodamine B assay; conditions: UACC-257, 48 h, values are per cent of control
[4] = Growth inhibition of human OVCAR3 cells at 10 uM after 48 hrs by sulforhodamine B assay; conditions: OVCAR-3, 48 h, values are per cent of control
[5] = Growth inhibition of human PC3 cells at 10 uM after 48 hrs by sulforhodamine B assay; conditions: PC-3, 48 h, values are per cent of control
MCF7 [6] = test: Growth inhibition of human MCF7 cells at 10 uM after 48 hrs by sulforhodamine B assay; conditions: MCF7, 48 h, values are per cent of control
[7] = Growth inhibition of human BT549 cells at 10 uM after 48 hrs by sulforhodamine B assay; conditions: BT-549, 48 h, values are per cent of control
MDA-MB-468 = test: Growth inhibition of human MDA-MB-468 cells at 10 uM after 48 hrs by sulforhodamine B assay; conditions: MDA-MB-468, 48 h, values are per cent of control
[8] = Growth inhibition of human HL-60(TB) cells after 48 hrs by sulforhodamine B assay; conditions: HL-60, 48 h
Procedure, shortened: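 Five-dose study across the 60-cell human tumour panel. GI50 is the drug concentration giving a 50% reduction in net protein increase relative to control cells.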

SR [9] = test: Growth inhibition of human SR cells after 48 hrs by sulforhodamine B assay
Procedure, shortened: (§1)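 Five-dose concentration series run across a panel of 60 human tumour cell lines. GI50 is taken as the drug concentration giving a 50% reduction in net protein increase relative to untreated control cells.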

[10] = Growth inhibition of human HOP62 cells after 48 hrs by sulforhodamine B assay; conditions: HOP-62, 48 h
Procedure, shortened: (§2)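 Five-dose testing against a 60-line human tumor cell panel. GI50 is the drug concentration giving a 50% reduction in net protein increase relative to untreated control cells.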

[11] = Growth inhibition of human HOP92 cells after 48 hrs by sulforhodamine B assay; conditions: HOP-92, 48 h; procedure, shortened: as §2
NCI-H23 = test: Growth inhibition of human NCI-H23 cells after 48 hrs by sulforhodamine B assay; conditions: NCI-H23, 48 h; procedure, shortened: as §1
NCI-H522 = test: Growth inhibition of human NCI-H522 cells after 48 hrs by sulforhodamine B assay; conditions: NCI-H522, 48 h; procedure, shortened: as §1
[12] = Growth inhibition of human HCC2998 cells after 48 hrs by sulforhodamine B assay; conditions: HCC 2998, 48 h; procedure, shortened: as §2
[13] = Growth inhibition of human HCT15 cells after 48 hrs by sulforhodamine B assay; conditions: HCT-15, 48 h; procedure, shortened: as §2
KM12 [14] = test: Growth inhibition of human KM12 cells after 48 hrs by sulforhodamine B assay; conditions: KM12, 48 h; procedure, shortened: as §2
[15] = Growth inhibition of human SW620 cells after 48 hrs by sulforhodamine B assay; conditions: SW-620, 48 h; procedure, shortened: as §1
[16] = Growth inhibition of human SF268 cells after 48 hrs by sulforhodamine B assay; conditions: SF-268, 48 h; procedure, shortened: as §1
[17] = Growth inhibition of human SF539 cells after 48 hrs by sulforhodamine B assay; conditions: SF-539, 48 h; procedure, shortened: as §1
U-251 [18] = test: Growth inhibition of human U251 cells after 48 hrs by sulforhodamine B assay; conditions: U-251, 48 h; procedure, shortened: as §1
MDA-MB-435 [19] = test: Growth inhibition of human MDA-MB-435 cells after 48 hrs by sulforhodamine B assay; conditions: MDA-MB-435, 48 h; procedure, shortened: as §2
SK-MEL-5 = test: Growth inhibition of human SK-MEL-5 cells after 48 hrs by sulforhodamine B assay; conditions: SK-MEL-5, 48 h; procedure, shortened: as §1
[20] = Growth inhibition of human NCI-ADR-RES cells after 48 hrs by sulforhodamine B assay; procedure, shortened: as §1
[21] = Growth inhibition of human SKOV3 cells after 48 hrs by sulforhodamine B assay; conditions: SK-OV-3, 48 h; procedure, shortened: as §1
CCRF-CEM = test: Growth inhibition of human CCRF-CEM cells at 10 uM after 48 hrs by sulforhodamine B assay; conditions: values are per cent of control
[22] = Growth inhibition of human HL-60(TB) cells at 10 uM after 48 hrs by sulforhodamine B assay; conditions: HL-60, 48 h, values are per cent of control
[23] = Growth inhibition of human MOLT4 cells at 10 uM after 48 hrs by sulforhodamine B assay; conditions: MOLT-4, 48 h, values are per cent of control
[24] = Growth inhibition of human RPMI8226 cells at 10 uM after 48 hrs by sulforhodamine B assay; conditions: RPMI-8226, 48 h, values are per cent of control
SR [25] = test: Growth inhibition of human SR cells at 10 uM after 48 hrs by sulforhodamine B assay; conditions: values are per cent of control
[26] = Growth inhibition of human HOP62 cells at 10 uM after 48 hrs by sulforhodamine B assay; conditions: HOP-62, 48 h, values are per cent of control
[27] = Growth inhibition of human HOP92 cells at 10 uM after 48 hrs by sulforhodamine B assay; conditions: HOP-92, 48 h, values are per cent of control
NCI-H226 = test: Growth inhibition of human NCI-H226 cells at 10 uM after 48 hrs by sulforhodamine B assay; conditions: NCI-H226, 48 h, values are per cent of control
KM12 [28] = test: Growth inhibition of human KM12 cells at 10 uM after 48 hrs by sulforhodamine B assay; conditions: KM12, 48 h, values are per cent of control
[29] = Growth inhibition of human SNB19 cells at 10 uM after 48 hrs by sulforhodamine B assay; conditions: SNB-19, 48 h, values are per cent of control
[30] = Growth inhibition of human UO31 cells after 48 hrs by sulforhodamine B assay; conditions: UO-31, 48 h
Procedure, shortened: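 Five-dose testing across the 60-line human tumour cell panel. GI50 is the drug concentration that gives a 50% reduction in net protein increase relative to control cells.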

[31] = Growth inhibition of human PC3 cells after 48 hrs by sulforhodamine B assay; conditions: PC-3, 48 h; procedure, shortened: as §1
[32] = Growth inhibition of human DU145 cells after 48 hrs by sulforhodamine B assay; conditions: DU-145, 48 h; procedure, shortened: as §2
MCF7 [33] = test: Growth inhibition of human MCF7 cells after 48 hrs by sulforhodamine B assay; conditions: MCF7, 48 h; procedure, shortened: as §2
MDA-MB-231 = test: Growth inhibition of human MDA-MB-231 cells after 48 hrs by sulforhodamine B assay; conditions: MDA-MB-231, 48 h; procedure, shortened: as §2
[34] = Growth inhibition of human Hs 578T cells after 48 hrs by sulforhodamine B assay; procedure, shortened: as §2
[35] = Growth inhibition of human Caki1 cells after 48 hrs by sulforhodamine B assay; conditions: CAKI-1, 48 h; procedure, shortened: as §2

## COc1ccc(/C=C(\C#N)c2ccc3c(c2)OCO3)cc1
U-251 [1]
  growth, % of control at 10 µM: 16.5%
Malme-3M
  growth, % of control at 10 µM: 24.3%
MDA-MB-435 [2]
  growth, % of control at 10 µM: -29.1%
[3]
  growth, % of control at 10 µM: 23%
[4]
  growth, % of control at 10 µM: 4.9%
[5]
  growth, % of control at 10 µM: 21.2%
MCF7 [6]
  growth, % of control at 10 µM: 20.7%
[7]
  growth, % of control at 10 µM: 30.3%
MDA-MB-468
  growth, % of control at 10 µM: 1.2%
[8]
  GI50: 0.24 µM
SR [9]
  GI50: 0.05 µM
[10]
  GI50: 0.3 µM
[11]
  GI50: 4.22 µM
NCI-H23
  GI50: 0.86 µM
NCI-H522
  GI50: 0.04 µM
[12]
  GI50: 5.26 µM
[13]
  GI50: 0.07 µM
KM12 [14]
  GI50: 0.07 µM
[15]
  GI50: 0.12 µM
[16]
  GI50: 0.73 µM
[17]
  GI50: 0.25 µM
U-251 [18]
  GI50: 0.43 µM
MDA-MB-435 [19]
  GI50: 0.03 µM
SK-MEL-5
  GI50: 0.21 µM
[20]
  GI50: 0.08 µM
[21]
  GI50: 0.4 µM
CCRF-CEM
  growth, % of control at 10 µM: 21.6%
[22]
  growth, % of control at 10 µM: 0.1%
[23]
  growth, % of control at 10 µM: 19.5%
[24]
  growth, % of control at 10 µM: 18.9%
SR [25]
  growth, % of control at 10 µM: 11.8%
[26]
  growth, % of control at 10 µM: 43.8%
[27]
  growth, % of control at 10 µM: 40.4%
NCI-H226
  growth, % of control at 10 µM: 71.8%
KM12 [28]
  growth, % of control at 10 µM: 30%
[29]
  growth, % of control at 10 µM: 46%
[30]
  GI50: 0.58 µM
[31]
  GI50: 0.32 µM
[32]
  GI50: 0.59 µM
MCF7 [33]
  GI50: 0.08 µM
MDA-MB-231
  GI50: 2.11 µM
[34]
  GI50: 0.46 µM

## COc1cc(/C(C#N)=C/c2ccc3c(c2)OCCO3)cc(OC)c1OC
U-251 [1]
  growth, % of control at 10 µM: 8.1%
Malme-3M
  growth, % of control at 10 µM: 64.3%
MDA-MB-435 [2]
  growth, % of control at 10 µM: -22.2%
[3]
  growth, % of control at 10 µM: 76%
[5]
  growth, % of control at 10 µM: 26.5%
MCF7 [6]
  growth, % of control at 10 µM: 14.6%
[7]
  growth, % of control at 10 µM: -17.2%
MDA-MB-468
  growth, % of control at 10 µM: -15.1%
[8]
  GI50: 0.04 µM
SR [9]
  GI50: 0.06 µM
[10]
  GI50: 0.05 µM
[11]
  GI50: 0.12 µM
NCI-H23
  GI50: 0.16 µM
NCI-H522
  GI50: 0.05 µM
[12]
  GI50: 0.14 µM
[13]
  GI50: 0.04 µM
KM12 [14]
  GI50: 0.05 µM
[15]
  GI50: 0.04 µM
[16]
  GI50: 0.11 µM
[17]
  GI50: 0.02 µM
U-251 [18]
  GI50: 0.05 µM
MDA-MB-435 [19]
  GI50: 0.02 µM
SK-MEL-5
  GI50: 0.03 µM
[20]
  GI50: 0.03 µM
[21]
  GI50: 0.04 µM
[35]
  GI50: 0.05 µM
CCRF-CEM
  growth, % of control at 10 µM: 0.4%
[22]
  growth, % of control at 10 µM: -46.3%
[23]
  growth, % of control at 10 µM: -14.3%
[24]
  growth, % of control at 10 µM: 39.2%
SR [25]
  growth, % of control at 10 µM: -11%
[26]
  growth, % of control at 10 µM: 40.8%
[27]
  growth, % of control at 10 µM: -1.7%
NCI-H226
  growth, % of control at 10 µM: 43.9%
KM12 [28]
  growth, % of control at 10 µM: 2%
[29]
  growth, % of control at 10 µM: 51.2%
[31]
  GI50: 0.06 µM
[32]
  GI50: 0.13 µM
MCF7 [33]
  GI50: 0.04 µM
MDA-MB-231
  GI50: 0.17 µM
[34]
  GI50: 0.07 µM

## N#C/C(=C\c1ccc2c(c1)OCO2)c1ccc2c(c1)OCO2
U-251 [1]
  growth, % of control at 10 µM: 77.2%
Malme-3M
  growth, % of control at 10 µM: 69%
MDA-MB-435 [2]
  growth, % of control at 10 µM: -5.7%
[3]
  growth, % of control at 10 µM: 80.2%
[4]
  growth, % of control at 10 µM: 71.7%
[5]
  growth, % of control at 10 µM: 70.2%
MCF7 [6]
  growth, % of control at 10 µM: 23.9%
[7]
  growth, % of control at 10 µM: 49.6%
MDA-MB-468
  growth, % of control at 10 µM: 54.9%
CCRF-CEM
  growth, % of control at 10 µM: 73.2%
[22]
  growth, % of control at 10 µM: 57.9%
[23]
  growth, % of control at 10 µM: 67.7%
[24]
  growth, % of control at 10 µM: 75.2%
SR [25]
  growth, % of control at 10 µM: 26.2%
[26]
  growth, % of control at 10 µM: 76.7%
[27]
  growth, % of control at 10 µM: 94.2%
NCI-H226
  growth, % of control at 10 µM: 94.9%
KM12 [28]
  growth, % of control at 10 µM: 42.2%
[29]
  growth, % of control at 10 µM: 95.9%
